Calls of active or inactive are those of the source. The calls are words filed in the database; no cut-off is given here.
Key:
A549 = test: Cytotoxicity against human A549 cells assessed as inhibition of cell proliferation after 72 hrs by MTT assay; type: functional, cell-based; settings: A549, 72 h
Summary of the method: (§1)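 Cells, 5×10^3 per well, exposed in triplicate at 37 °C; DMSO-only wells as controls (0.1% v/v DMSO in all cell work). After 68 h, MTT (5 mg/mL stock) was added for a further 4 h. Overnight solubilisation at 37 °C in 10% SDS/5% isobutanol/0.1% HCl, then A570 read.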

HeLa = test: Cytotoxicity against human HeLa cells assessed as inhibition of cell proliferation after 72 hrs by MTT assay; type: functional, cell-based; summary of the method: as §1
HepG2 = test: Cytotoxicity against human HepG2 cells assessed as inhibition of cell proliferation after 72 hrs by MTT assay; type: functional, cell-based; settings: HepG2, 72 h; summary of the method: as §1
Thioredoxin reductase [1] = target: T1, Thioredoxin reductase (Homo sapiens, UniProt Q16881+Q9NNW7+Q86VQ6); test: Inhibition of TrxR in human HeLa cells by Trx-mediated insulin reduction assay
[2] = Cytotoxicity against human […] cells assessed as inhibition of cell proliferation after 72 hrs by MTT assay; type: functional, cell-based; summary of the method: as §1
[3] = Cytotoxicity against human HL60 cells assessed as inhibition of cell proliferation after 72 hrs by MTT assay; type: functional, cell-based; settings: HL-60, 72 h; summary of the method: as §1
[4] = target: Thioredoxin reductase 1 (Rattus norvegicus) (UniProt O89049); test: In vitro inhibition of NADPH-reduced TrxR (unknown origin) after 2 hrs incubation by microplate reader
Sequence of Thioredoxin reductase 1 (Rattus norvegicus) (O89049 whole entry, looked up): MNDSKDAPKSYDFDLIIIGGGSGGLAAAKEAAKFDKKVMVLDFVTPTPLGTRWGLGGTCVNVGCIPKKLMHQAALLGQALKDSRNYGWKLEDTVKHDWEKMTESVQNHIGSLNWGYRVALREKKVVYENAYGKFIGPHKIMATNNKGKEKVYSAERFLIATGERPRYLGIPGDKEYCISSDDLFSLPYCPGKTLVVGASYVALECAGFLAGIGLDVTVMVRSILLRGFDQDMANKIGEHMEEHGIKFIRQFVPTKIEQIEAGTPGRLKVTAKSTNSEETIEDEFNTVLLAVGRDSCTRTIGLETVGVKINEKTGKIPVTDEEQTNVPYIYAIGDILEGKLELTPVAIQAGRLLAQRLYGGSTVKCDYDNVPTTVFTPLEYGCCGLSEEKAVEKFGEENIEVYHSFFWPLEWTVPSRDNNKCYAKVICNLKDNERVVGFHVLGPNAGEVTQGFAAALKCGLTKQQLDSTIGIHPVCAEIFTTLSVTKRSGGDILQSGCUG

Thioredoxin reductase [5] = target: T1, Thioredoxin reductase; test: Inhibition of TrxR in human HeLa cells after 48 hrs by end point reduction assay; type: cell-based
Summary of the method: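 HeLa cells treated 48 h, lysed in RIPA buffer and protein measured by Bradford. Lysate (20 μg) incubated 30 min at 37 °C with 0.3 mM insulin, 660 μM NADPH and 15 μM E. coli Trx (pH 7.6). Stopped with DTNB in 6 M guanidine-HCl; A412 minus Trx-free blank, as % of DMSO control.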

Thioredoxin reductase [6] = target: T1, Thioredoxin reductase; test: Inhibition of TrxR in human HeLa cells after 48 hrs by TRFS-green based fluorescence microscopy; type: cell-based
Summary of the method: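 Live HeLa cells exposed to compound for 44 h, then to TRFS-green (10 μM) for a further 4 h. Green fluorescence, which tracks cellular TrxR activity, imaged alongside phase contrast.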

[7] = In vitro inhibition of TrxR U498C mutant (unknown origin) up to 40 uM after 2 hrs incubation by microplate reader

Work on `COc1cc(O)cc(O)c1C(=O)/C=C/c1ccc(C)cc1` yielded an IC50 (A549) of over 50 µM, an IC50 (HeLa) of over 50 µM and an IC50 (HepG2) of over 50 µM.
For `COc1ccccc1/C=C/C(=O)c1c(O)cc(O)cc1OC`, the IC50 (A549) was 47.7 µM, the IC50 (HeLa) was 43.6 µM and the IC50 (HepG2) was 15.3 µM.
For `COc1cc(O)cc(O)c1C(=O)/C=C/c1ccc([N+](=O)[O-])cc1`, the IC50 (A549) was over 50 µM, the IC50 (HeLa) was over 50 µM and the IC50 (HepG2) was 41 µM.
`COc1cc(OC)c(C(=O)/C=C/c2cc(OC)c(OC)cc2OC)c(OC)c1` showed an IC50 (A549) of 45.1 µM, an IC50 (HeLa) of 40.5 µM and an IC50 (HepG2) of 23.8 µM.
For `COc1cc(/C=C/C(=O)c2c(O)cc(O)cc2OC)ccc1O`, the IC50 (A549) was over 50 µM, the IC50 (HeLa) was over 50 µM and the IC50 (HepG2) was over 50 µM.
For `COc1cc(/C=C/C(=O)c2c(OC)cc(O)c(CC=C(C)C)c2O)ccc1O`, the IC50 (A549) was 11.8 µM, the IC50 (HeLa) was 33.8 µM and the IC50 (HepG2) was 21.7 µM.
With `COc1cc(OC)c(C(=O)/C=C/c2ccc(C)cc2)c(OC)c1` the IC50 (A549) was 15 µM, the IC50 (HeLa) was 17 µM and the IC50 (HepG2) was 18.4 µM.
Work on `COc1cc(O)cc(O)c1C(=O)/C=C/c1ccc(Cl)cc1` yielded an IC50 (A549) of 18.2 µM, an IC50 (HeLa) of 17 µM and an IC50 (HepG2) of 12.2 µM.
In the case of `COc1cc(OC)c(C(=O)/C=C/c2ccc(O)c(O)c2)c(OC)c1`, the IC50 (A549) is reported as 8.2 µM, the IC50 (HeLa) is reported as 15.8 µM and the IC50 (HepG2) is reported as 27.5 µM.
With `COc1cc(O)c(CC=C(C)C)c(O)c1C(=O)/C=C/c1ccc(O)cc1` [XANTHOHUMOL] the IC50 (A549) was 30.5 µM, the IC50 (HeLa) was 40.4 µM and the IC50 (HepG2) was 35 µM. It also gave an IC50 (Thioredoxin reductase [1]) of over 40 µM.
For `COc1cc(O)c(CC=C(C)C)c(O)c1C(=O)/C=C/c1ccc(O)c(O)c1`, the IC50 (A549) was 16.1 µM, the IC50 (HeLa) was 38.1 µM and the IC50 (HepG2) was 15.2 µM.
Work on `COc1cc(OC)c(C(=O)/C=C/c2ccc(O)c(OC)c2)c(OC)c1` yielded an IC50 (A549) of 43.8 µM, an IC50 (HeLa) of 44.9 µM and an IC50 (HepG2) of 17 µM.
Compound `COc1cc(/C=C/C(=O)c2c(OC)cc(O)c(CC=C(C)C)c2O)cc(OC)c1OC` has an IC50 (A549) of over 50 µM, an IC50 (HeLa) of over 50 µM and an IC50 (HepG2) of over 50 µM.
With `COc1cc(O)c(CC=C(C)C)c(O)c1C(=O)/C=C/c1ccc([N+](=O)[O-])cc1` the IC50 (A549) was 31.2 µM, the IC50 (HeLa) was 29.7 µM and the IC50 (HepG2) was 12.4 µM.
`COc1ccc(/C=C/C(=O)c2c(O)cc(O)cc2OC)cc1` gave an IC50 (A549) of over 50 µM, an IC50 (HeLa) of 47.7 µM and an IC50 (HepG2) of 18.1 µM.
`COc1cc(OC)c(C(=O)/C=C/c2cc(OC)c(OC)c(OC)c2)c(OC)c1` showed an IC50 (A549) of 22.3 µM, an IC50 (HeLa) of 9.9 µM and an IC50 (HepG2) of 16.5 µM.
`COc1cc(O)c(CC=C(C)C)c(O)c1C(=O)/C=C/c1cccc([N+](=O)[O-])c1` gave an IC50 (A549) of 15 µM, an IC50 (HeLa) of 16.5 µM and an IC50 (HepG2) of 16.6 µM.
`COc1cc(OC)c(C(=O)/C=C/c2ccc(O)cc2)c(OC)c1` showed an IC50 (A549) of 49.4 µM, an IC50 (HeLa) of 40.6 µM and an IC50 (HepG2) of 37 µM.
For `COc1ccc(/C=C/C(=O)c2c(OC)cc(O)c(CC=C(C)C)c2O)cc1`, the IC50 (A549) was 38 µM, the IC50 (HeLa) was over 50 µM and the IC50 (HepG2) was 32.4 µM.
`COc1cc(/C=C/C(=O)c2c(O)cc(O)cc2OC)cc(OC)c1OC` showed an IC50 (A549) of 28.4 µM, an IC50 (HeLa) of 18.9 µM and an IC50 (HepG2) of 20.4 µM.
Compound `COc1cc(/C=C/C(=O)c2c(OC)cc(OC)cc2OC)cc(OC)c1` has an IC50 (A549) of 10.1 µM, an IC50 (HeLa) of 9.2 µM and an IC50 (HepG2) of 9 µM.
In the case of `COc1cc(O)cc(O)c1C(=O)/C=C/c1cccc([N+](=O)[O-])c1`, the IC50 (A549) is reported as 36.8 µM, the IC50 (HeLa) is reported as 15.5 µM and the IC50 (HepG2) is reported as 16.3 µM. The IC50 [2] was 20.1 µM, the IC50 [3] was 5.9 µM and the inhibition [4] was “Active”.
Work on `COc1ccc(/C=C/C(=O)c2c(OC)cc(O)c(CC=C(C)C)c2O)cc1OC` yielded an IC50 (A549) of 15.7 µM, an IC50 (HeLa) of 27.7 µM and an IC50 (HepG2) of 13.8 µM.
For `COc1cc(OC)c(C(=O)/C=C/c2ccc(OC)c(OC)c2)c(OC)c1`, the IC50 (A549) was 39.1 µM, the IC50 (HeLa) was 18.1 µM and the IC50 (HepG2) was 11.6 µM.
With `COc1ccccc1/C=C/C(=O)c1c(OC)cc(O)c(CC=C(C)C)c1O` the IC50 (A549) was 12.5 µM, the IC50 (HeLa) was 19.7 µM and the IC50 (HepG2) was 14.6 µM.
In the case of `COc1cc(O)cc(O)c1C(=O)/C=C/c1ccc(O)cc1` [HELICHRYSETIN], the IC50 (A549) is reported as over 50 µM, the IC50 (HeLa) is reported as 48.1 µM and the IC50 (HepG2) is reported as 40.2 µM.
With `COc1cc(O)c(CC=C(C)C)c(O)c1C(=O)/C=C/c1ccc(C(F)(F)F)cc1` the IC50 (A549) was 11.1 µM, the IC50 (HeLa) was 6.8 µM and the IC50 (HepG2) was 6.5 µM. For the same compound, the IC50 [2] was 10.7 µM, the IC50 [3] was 5.3 µM and the inhibition [4] was “Active”.
Work on `COc1cc(O)c(CC=C(C)C)c(O)c1C(=O)/C=C/c1ccc(Cl)cc1` yielded an IC50 (A549) of 11.8 µM, an IC50 (HeLa) of 16.5 µM and an IC50 (HepG2) of 10.1 µM.
In the case of `COc1cc(OC)c(C(=O)/C=C/c2cccc([N+](=O)[O-])c2)c(OC)c1`, the inhibition (Thioredoxin reductase [5]) is reported as “Dose-dependent effect”, the inhibition (Thioredoxin reductase [6]) is reported as “Dose-dependent effect” and the IC50 (Thioredoxin reductase [1]) is reported as 3.5 µM. The IC50 [4] was 12.8 µM and the inhibition [7] was “inactive”.
With `COc1cc(O)cc(O)c1C(=O)/C=C/c1ccc(O)c(O)c1` the IC50 (A549) was 11.8 µM, the IC50 (HeLa) was 21.3 µM and the IC50 (HepG2) was 28.7 µM.
`COc1cc(OC)c(C(=O)/C=C/c2ccc(C(F)(F)F)cc2)c(OC)c1` showed an IC50 (A549) of 14.2 µM, an IC50 (HeLa) of 5.1 µM and an IC50 (HepG2) of 9.7 µM. The IC50 [2] was 15.7 µM, the IC50 [3] was 6.5 µM and the inhibition [4] was “Active”.
For `COc1ccc(/C=C/C(=O)c2c(OC)cc(O)c(CC=C(C)C)c2O)c(OC)c1OC`, the IC50 (A549) was 18 µM, the IC50 (HeLa) was over 50 µM and the IC50 (HepG2) was 14.8 µM.
In the case of `COc1cc(O)cc(O)c1C(=O)/C=C/c1ccc(C(F)(F)F)cc1`, the IC50 (A549) is reported as 15.4 µM, the IC50 (HeLa) is reported as 9.5 µM and the IC50 (HepG2) is reported as 14.1 µM.
Compound `COc1cc(OC)c(OC)cc1/C=C/C(=O)c1c(O)cc(O)cc1OC` has an IC50 (A549) of 34.2 µM, an IC50 (HeLa) of 37.8 µM and an IC50 (HepG2) of 18.7 µM.
For `COc1cc(OC)c(C(=O)/C=C/c2ccccc2OC)c(OC)c1`, the IC50 (A549) was 19.8 µM, the IC50 (HeLa) was 19.6 µM and the IC50 (HepG2) was 16.3 µM.
With `COc1cc(/C=C/C(=O)c2c(O)cc(O)cc2OC)cc(OC)c1` the IC50 (A549) was 34 µM, the IC50 (HeLa) was 13.3 µM and the IC50 (HepG2) was 17.6 µM.
With `COc1cc(OC)c(C(=O)/C=C/c2ccc(N)cc2)c(OC)c1` the IC50 (A549) was over 50 µM, the IC50 (HeLa) was over 50 µM and the IC50 (HepG2) was 45.2 µM.
`COc1cc(OC)c(C(=O)/C=C/c2ccc(OC)c(OC)c2OC)c(OC)c1` showed an IC50 (A549) of 44.3 µM, an IC50 (HeLa) of over 50 µM and an IC50 (HepG2) of over 50 µM.
Compound `COc1ccc(/C=C/C(=O)c2c(O)cc(O)cc2OC)cc1OC` has an IC50 (A549) of over 50 µM, an IC50 (HeLa) of 49.5 µM and an IC50 (HepG2) of 18.5 µM.
In the case of `COc1cc(OC)c(C(=O)/C=C/c2ccc(Cl)cc2)c(OC)c1`, the inhibition [4] is reported as “Active”.
`COc1cc(OC)c(OC)cc1/C=C/C(=O)c1c(OC)cc(O)c(CC=C(C)C)c1O` showed an IC50 (A549) of 14.4 µM, an IC50 (HeLa) of over 50 µM and an IC50 (HepG2) of over 50 µM.

Source: ChEMBL document CHEMBL3414420, “Synthesis of xanthohumol analogues and discovery of potent thioredoxin reductase inhibitor as potential anticancer agent” (J Med Chem, 2015)
